Assay results reported in ChEMBL document CHEMBL1122848, “5-(Haloalkyl)-2'-deoxyuridines: a novel type of potent antiviral nucleoside analogue” (1985).
≈ marks a conversion by molar mass, not a printed value.

Tested on: Mus musculus
Test: Effect of delayed treatment on mortality of systemically infected mice at 25 mg/kg per day administered through oral route after 72 hr of start of treatment
Assay type: functional
Details: not given
Summary of the method: (§1)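 Hairless (hr/hr) mice, 18–20 g, ten per group, inoculated intraperitoneally with HSV-1 strain Brand at 2 × 10⁵ PFU/0.2 mL per mouse. Dosing was 25 mg/kg per day, given twice daily either intraperitoneally or orally by gavage. Treatment started at 3, 24, 48 or 72 h post-infection. Read-out was percent survivors.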

For `O=c1[nH]c(=O)n([C@H]2C[C@H](O)[C@@H](CO)O2)cc1CCCl`, the Survivors was 70%.

Tested on: Mus musculus
Test: In vivo evaluation for the percent survivors in systemic HSV-1 infection of Mice administered intraperitoneally at a dose 5 mg/kg per day
Assay type: functional
Details: route intraperitoneal
Summary of the method: (§2)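 Systemic infection model in hairless (hr/hr) mice weighing 18–20 g, twelve per group. Mice were inoculated i.p. with HSV-1 (Brand) at 2 × 10⁵ PFU/0.2 mL per mouse. Compound was given twice a day i.p. or by oral gavage at the stated daily dose. Read-out was percent survivors.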

With `O=c1[nH]c(=O)n([C@H]2C[C@H](O)[C@@H](CO)O2)cc1CCCl` the Survivors was 92%.

Tested on: Mus musculus
Test: In vivo evaluation for the percent survivors in systemic HSV-1 infection of Mice administered through intraperitoneal at a dose 50 mg/kg per day
Assay type: functional
Details: not given
Summary of the method: as §2

Compared with `Nc1nc2c(ncn2COCCO)c(=O)[nH]1` [ACYCLOVIR], `O=c1[nH]c(=O)n([C@H]2C[C@H](O)[C@@H](CO)O2)cc1/C=C/Br` [BRIVUDINE] is lower in Survivors: 100% for the first, 33% for the second.

Tested on: Mus musculus
Test: Effect of delayed treatment on mortality of systemically infected mice at 25 mg/kg per day administered Intraperitoneally after 24 hr of start of treatment
Assay type: functional
Details: route intraperitoneal
Summary of the method: as §1

`O=c1[nH]c(=O)n([C@H]2C[C@H](O)[C@@H](CO)O2)cc1CCCl` was tested, and the Survivors was 100%.

Tested on: Mus musculus
Test: In vivo evaluation for the percent survivors in systemic HSV-1 infection of Mice administered intraperitoneally at a dose 50 mg/kg per day
Assay type: functional
Details: route intraperitoneal
Summary of the method: as §2

`O=c1[nH]c(=O)n([C@H]2C[C@H](O)[C@@H](CO)O2)cc1CCCl` showed a Survivors of 92%.

Tested on: Mus musculus
Test: In vivo evaluation for the percent survivors in systemic HSV-1 infection of Mice administered through oral route at a dose 50 mg/kg per day
Assay type: functional
Details: not given
Summary of the method: as §2

Going from `O=c1[nH]c(=O)n([C@H]2C[C@H](O)[C@@H](CO)O2)cc1CCCl` to `O=c1[nH]c(=O)n([C@H]2C[C@H](O)[C@@H](CO)O2)cc1/C=C/Br` [BRIVUDINE], the Survivors falls from 100% to 8%.

`Nc1nc2c(ncn2COCCO)c(=O)[nH]1` [ACYCLOVIR] was tested, and the Survivors was 92%.

Tested on: Mus musculus
Test: Effect of delayed treatment on mortality of systemically infected mice at 25 mg/kg per day administered through oral route after 3 hr of start of treatment
Assay type: functional
Details: not given
Summary of the method: as §1

For `O=c1[nH]c(=O)n([C@H]2C[C@H](O)[C@@H](CO)O2)cc1CCCl`, the Survivors was 80%.

Tested on: Mus musculus
Test: Effect of delayed treatment on mortality of systemically infected mice at 25 mg/kg per day administered Intraperitoneally after 48 hr of start of treatment
Assay type: functional
Details: route intraperitoneal
Summary of the method: as §1

`O=c1[nH]c(=O)n([C@H]2C[C@H](O)[C@@H](CO)O2)cc1CCCl` was tested, and the Survivors was 80%.

Tested on: Mus musculus
Test: In vivo evaluation for the percent survivors in systemic HSV-1 infection of Mice administered through intraperitoneal at a dose 100 mg/kg per day
Assay type: functional
Details: not given
Summary of the method: as §2

First: Nc1nc2c(ncn2COCCO)c(=O)[nH]1 [ACYCLOVIR]
Second: O=c1[nH]c(=O)n([C@H]2C[C@H](O)[C@@H](CO)O2)cc1/C=C/Br [BRIVUDINE]
The Survivors of the first is higher: 91% for the first, 33% for the second.

Tested on: Mus musculus
Test: In vivo evaluation for the percent survivors in systemic HSV-1 infection of Mice administered intraperitoneally at a dose 10 mg/kg per day
Assay type: functional
Details: route intraperitoneal
Summary of the method: as §2

Work on `O=c1[nH]c(=O)n([C@H]2C[C@H](O)[C@@H](CO)O2)cc1CCCl` yielded a Survivors of 91%.

Tested on: Mus musculus
Test: Effect of delayed treatment on mortality of systemically infected mice at 25 mg/kg per day administered through oral route after 48 hr of start of treatment
Assay type: functional
Details: not given
Summary of the method: as §1

`O=c1[nH]c(=O)n([C@H]2C[C@H](O)[C@@H](CO)O2)cc1CCCl` gave a Survivors of 100%.

Tested on: Mus musculus
Test: In vivo evaluation for the percent survivors in systemic HSV-1 infection of Mice administered through intraperitoneal at a dose 1 mg/kg per day
Assay type: functional
Details: not given
Summary of the method: as §2

Compared with `Nc1nc2c(ncn2COCCO)c(=O)[nH]1` [ACYCLOVIR], `O=c1[nH]c(=O)n([C@H]2C[C@H](O)[C@@H](CO)O2)cc1/C=C/Br` [BRIVUDINE] is lower in Survivors: 54% for the first, 33% for the second.

Tested on: Mus musculus
Test: In vivo evaluation for the percent survivors in systemic HSV-1 infection of Mice administered through oral route at a dose 2.5 mg/kg per day
Assay type: functional
Details: not given
Summary of the method: as §2

Compared with `O=c1[nH]c(=O)n([C@H]2C[C@H](O)[C@@H](CO)O2)cc1CCCl`, `O=c1[nH]c(=O)n([C@H]2C[C@H](O)[C@@H](CO)O2)cc1/C=C/Br` [BRIVUDINE] is lower in Survivors: 82% for the first, 0% for the second.

`Nc1nc2c(ncn2COCCO)c(=O)[nH]1` [ACYCLOVIR] gave a Survivors of 0%.

Tested on: Mus musculus
Test: In vivo evaluation for the percent survivors in systemic HSV-1 infection of Mice administered intraperitoneally at a dose 25 mg/kg per day
Assay type: functional
Details: route intraperitoneal
Summary of the method: as §2

Work on `O=c1[nH]c(=O)n([C@H]2C[C@H](O)[C@@H](CO)O2)cc1CCCl` yielded a Survivors of 83%.

Tested on: Mus musculus
Test: In vivo evaluation for the percent survivors in systemic HSV-1 infection of Mice administered through at a dose 25 mg/kg per day
Assay type: functional
Details: not given
Summary of the method: as §2

First: Nc1nc2c(ncn2COCCO)c(=O)[nH]1 [ACYCLOVIR]
Second: O=c1[nH]c(=O)n([C@H]2C[C@H](O)[C@@H](CO)O2)cc1/C=C/Br [BRIVUDINE]
The Survivors of the first is higher: 100% for the first, 8% for the second.

Tested on: Mus musculus
Test: In vivo evaluation for the percent survivors in systemic HSV-1 infection of Mice administered through oral route at a dose 25 mg/kg per day
Assay type: functional
Details: not given
Summary of the method: as §2

First: O=c1[nH]c(=O)n([C@H]2C[C@H](O)[C@@H](CO)O2)cc1CCCl
Second: O=c1[nH]c(=O)n([C@H]2C[C@H](O)[C@@H](CO)O2)cc1/C=C/Br [BRIVUDINE]
The Survivors of the first is higher: 100% for the first, 0% for the second.

`Nc1nc2c(ncn2COCCO)c(=O)[nH]1` [ACYCLOVIR] gave a Survivors of 55%.

Tested on: Mus musculus
Test: In vivo evaluation for the percent survivors in systemic HSV-1 infection of Mice administered through intraperitoneal at a dose 5 mg/kg per day
Assay type: functional
Details: not given
Summary of the method: as §2

Compared with `Nc1nc2c(ncn2COCCO)c(=O)[nH]1` [ACYCLOVIR], `O=c1[nH]c(=O)n([C@H]2C[C@H](O)[C@@H](CO)O2)cc1/C=C/Br` [BRIVUDINE] is lower in Survivors: 75% for the first, 25% for the second.

Tested on: Mus musculus
Test: In vivo evaluation for the percent survivors in systemic HSV-1 infection of Mice administered intraperitoneally at a dose 1 mg/kg per day
Assay type: functional
Details: route intraperitoneal
Summary of the method: as §2

`O=c1[nH]c(=O)n([C@H]2C[C@H](O)[C@@H](CO)O2)cc1CCCl` gave a Survivors of 75%.

Tested on: Mus musculus
Test: Effect of delayed treatment on mortality of systemically infected mice at 25 mg/kg per day administered Intraperitoneally after 3 hr of start of treatment
Assay type: functional
Details: route intraperitoneal
Summary of the method: as §1

`O=c1[nH]c(=O)n([C@H]2C[C@H](O)[C@@H](CO)O2)cc1CCCl` showed a Survivors of 100%.

Tested on: HEp-2
Test: Minimum toxic effect against HEp-2 cells.
Assay type: functional, Homo sapiens
Details: not given
Summary of the method: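 Uninfected HEp-2 cells were exposed to 3-fold serial dilutions of compound in E-MEM with FCS, run alongside the CPE assay. Cell density was set to reach a monolayer in 1–2 days. Plates were fixed and stained at 3 days. MTC is the lowest concentration causing visible toxic effects.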

Compared with `O=c1[nH]c(=O)n([C@H]2C[C@H](O)[C@@H](CO)O2)cc1CCCl`, `O=c1[nH]c(=O)n([C@@H]2C[C@H](O)[C@@H](CO)O2)cc1CCCl` is 3.3-fold lower in MTC: 330 µg/mL for the first, 100 µg/mL for the second.

Going from `Nc1nc2c(ncn2COCCO)c(=O)[nH]1` [ACYCLOVIR] to `O=c1[nH]c(=O)n([C@H]2C[C@H](O)[C@@H](CO)O2)cc1/C=C/Br` [BRIVUDINE], the MTC falls from 330 µg/mL to 100 µg/mL (3.3-fold).

Tested on: Mus musculus
Test: In vivo evaluation for the percent survivors in systemic HSV-1 infection of Mice administered through intraperitoneal at a dose 10 mg/kg per day
Assay type: functional
Details: not given
Summary of the method: as §2

Compared with `Nc1nc2c(ncn2COCCO)c(=O)[nH]1` [ACYCLOVIR], `O=c1[nH]c(=O)n([C@H]2C[C@H](O)[C@@H](CO)O2)cc1/C=C/Br` [BRIVUDINE] is lower in Survivors: 83% for the first, 18% for the second.

Tested on: Mus musculus
Test: In vivo evaluation for the percent survivors in systemic HSV-1 infection of Mice administered through oral route at a dose 5 mg/kg per day
Assay type: functional
Details: not given
Summary of the method: as §2

Going from `O=c1[nH]c(=O)n([C@H]2C[C@H](O)[C@@H](CO)O2)cc1CCCl` to `O=c1[nH]c(=O)n([C@H]2C[C@H](O)[C@@H](CO)O2)cc1/C=C/Br` [BRIVUDINE], the Survivors falls from 67% to 0%.

With `Nc1nc2c(ncn2COCCO)c(=O)[nH]1` [ACYCLOVIR] the Survivors was 9%.

Tested on: Mus musculus
Test: Effect of delayed treatment on mortality of systemically infected mice at 25 mg/kg per day administered Intraperitoneally after 72 hr of start of treatment
Assay type: functional
Details: route intraperitoneal
Summary of the method: as §1

Molecule `O=c1[nH]c(=O)n([C@H]2C[C@H](O)[C@@H](CO)O2)cc1CCCl` has a Survivors of 60%.

Tested on: Mus musculus
Test: In vivo evaluation for the percent survivors in systemic HSV-1 infection of Mice administered intraperitoneally at a dose 100 mg/kg per day
Assay type: functional
Details: route intraperitoneal
Summary of the method: as §2

Work on `O=c1[nH]c(=O)n([C@H]2C[C@H](O)[C@@H](CO)O2)cc1CCCl` yielded a Survivors of 100%.

Tested on: Human alphaherpesvirus 2
Test: Minimum inhibitory concentration against HSV-2.
Assay type: functional
Details: not given
Summary of the method: (§3)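 CPE-inhibition assay in HEp-2 cells. Compound was serially diluted 3-fold in E-MEM, then virus (HSV-1 Brand or HSV-2 K979) and a cell suspension in E-MEM plus 15% FCS were added together. Virus input gave 90–100% CPE in infected controls after 3 days. Plates were then fixed and stained, and CPE was scored.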

First: O=c1[nH]c(=O)n([C@H]2C[C@H](O)[C@@H](CO)O2)cc1CCCl
Second: O=c1[nH]c(=O)n([C@@H]2C[C@H](O)[C@@H](CO)O2)cc1CCCl
The MIC of the first is 33-fold lower: 3 µg/mL (≈ 10.3 µM) for the first, 100 µg/mL (≈ 344 µM) for the second.

`Nc1nc2c(ncn2COCCO)c(=O)[nH]1` [ACYCLOVIR] and `O=c1[nH]c(=O)n([C@H]2C[C@H](O)[C@@H](CO)O2)cc1/C=C/Br` [BRIVUDINE] are the same in MIC: 3 µg/mL (≈ 13.3 µM) for the first, 3 µg/mL (≈ 9.01 µM) for the second.

Tested on: Mus musculus
Test: Effect of delayed treatment on mortality of systemically infected mice at 25 mg/kg per day administered through oral route after 24 hr of start of treatment
Assay type: functional
Details: not given
Summary of the method: as §1

In the case of `O=c1[nH]c(=O)n([C@H]2C[C@H](O)[C@@H](CO)O2)cc1CCCl`, the Survivors is reported as 90%.

Tested on: Human alphaherpesvirus 1
Test: Minimum inhibitory concentration against HSV-1.
Assay type: functional
Details: not given
Summary of the method: as §3

Going from `O=c1[nH]c(=O)n([C@H]2C[C@H](O)[C@@H](CO)O2)cc1CCCl` to `O=c1[nH]c(=O)n([C@@H]2C[C@H](O)[C@@H](CO)O2)cc1CCCl`, the MIC rises from 0.03 µg/mL (≈ 0.103 µM) to 3 µg/mL (≈ 10.3 µM) (100-fold).

Compared with `Nc1nc2c(ncn2COCCO)c(=O)[nH]1` [ACYCLOVIR], `O=c1[nH]c(=O)n([C@H]2C[C@H](O)[C@@H](CO)O2)cc1/C=C/Br` [BRIVUDINE] is 100-fold lower in MIC: 0.3 µg/mL (≈ 1.33 µM) for the first, 0.003 µg/mL (≈ 0.00901 µM) for the second.
